ChEMBL document CHEMBL1139440, “Chemical function based pharmacophore generation of endothelin-A selective receptor antagonists” (J Med Chem, 2004)
Square brackets hold non-standard residues; d marks the D form. Peptide text beside a SMILES is read from it. * marks the point of attachment. Cbz = O=C(OCc1ccccc1)*

Key:
Endothelin-1 receptor [1] = biological target: T1, Endothelin-1 receptor (Rattus norvegicus, UniProt P26684); test: Ability to displace [125I]ET1 from the rat endothelin A receptor expressed in rat aorta smooth muscle cells.; type: cell-based
T1 sequence (P26684 whole entry): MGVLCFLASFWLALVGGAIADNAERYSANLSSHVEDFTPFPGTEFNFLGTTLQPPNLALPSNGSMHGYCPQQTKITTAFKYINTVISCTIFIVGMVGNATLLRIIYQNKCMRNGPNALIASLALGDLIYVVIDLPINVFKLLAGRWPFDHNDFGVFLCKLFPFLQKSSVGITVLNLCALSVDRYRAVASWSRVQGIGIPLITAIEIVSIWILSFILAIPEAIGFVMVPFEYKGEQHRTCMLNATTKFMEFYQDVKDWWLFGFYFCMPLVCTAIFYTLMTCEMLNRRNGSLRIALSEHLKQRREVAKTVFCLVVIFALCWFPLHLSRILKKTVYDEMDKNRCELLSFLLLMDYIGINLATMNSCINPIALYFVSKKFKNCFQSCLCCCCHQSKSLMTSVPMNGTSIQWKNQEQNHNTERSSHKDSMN

[2] = biological target: T2, Endothelin receptor type B (Homo sapiens, UniProt P24530); test: Inhibitory concentration against Endothelin B receptor
T2 sequence (P24530 whole entry): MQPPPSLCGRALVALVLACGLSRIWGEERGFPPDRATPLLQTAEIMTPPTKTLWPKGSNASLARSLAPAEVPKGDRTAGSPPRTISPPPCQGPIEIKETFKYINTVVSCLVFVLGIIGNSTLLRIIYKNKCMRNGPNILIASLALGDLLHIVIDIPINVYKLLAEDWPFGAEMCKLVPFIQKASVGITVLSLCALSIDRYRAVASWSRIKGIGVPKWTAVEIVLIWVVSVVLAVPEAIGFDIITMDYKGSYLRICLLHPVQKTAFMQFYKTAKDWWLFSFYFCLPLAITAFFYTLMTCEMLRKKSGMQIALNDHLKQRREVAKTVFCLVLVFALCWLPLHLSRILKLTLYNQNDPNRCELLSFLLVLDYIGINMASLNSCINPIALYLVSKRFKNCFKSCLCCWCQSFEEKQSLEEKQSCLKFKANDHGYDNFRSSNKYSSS

[3] = biological target: T3, Endothelin-1 receptor (Homo sapiens) (UniProt P25101); conditions: Vero
T3 sequence (whole entry): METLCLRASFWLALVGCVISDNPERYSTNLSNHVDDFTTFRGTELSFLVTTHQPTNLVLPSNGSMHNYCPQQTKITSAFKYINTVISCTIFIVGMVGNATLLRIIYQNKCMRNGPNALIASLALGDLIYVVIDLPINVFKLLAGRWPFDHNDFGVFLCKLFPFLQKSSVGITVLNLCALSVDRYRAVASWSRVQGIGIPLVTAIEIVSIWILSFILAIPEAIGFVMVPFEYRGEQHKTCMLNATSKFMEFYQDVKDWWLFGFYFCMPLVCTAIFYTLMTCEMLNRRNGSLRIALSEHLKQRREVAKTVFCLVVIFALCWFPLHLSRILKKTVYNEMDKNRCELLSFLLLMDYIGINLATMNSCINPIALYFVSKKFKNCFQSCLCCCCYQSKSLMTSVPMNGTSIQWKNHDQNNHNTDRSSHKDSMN

[4] = biological target: T3, Endothelin-1 receptor (Homo sapiens); test: Inhibition of [125]ET-1 binding to human ETA receptor expressed in vero cells at 10E-4 M concentration; type: cell-based
Summary of the method: (§1)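 Vero (green monkey renal) cells grown as monolayers at 37 °C in MEM with 10% FBS, nonessential amino acids and penicillin/streptomycin under 5% CO2. Whole-cell binding was done in triplicate (2 × 10^5 cells/well) in HEPES-buffered saline at pH 7.4 with 50 pM [125I]ET-1 for 1 h. Nonspecific binding was defined with 500 nM ET-1. Compounds were tested at ca. 10^-10–10^-4 M. Bound radioactivity was collected by filtration and counted.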

Endothelin-1 receptor [5] = biological target: T4, Endothelin-1 receptor (Homo sapiens, UniProt P25101); test: Inhibition of [125]ET-1 binding to human Endothelin A receptor expressed in vero cells; type: cell-based; summary of the method: as §1
T4 sequence (P25101 whole entry): T3 sequence (whole entry)

An IC50 (Endothelin-1 receptor [1]) of 96 nM was found for `CCOc1ccc2c(c1)[C@@H](c1ccc(OC)cc1)N(CC(=O)O)[C@@H]2c1ccc2c(c1)OCO2` in this work.

An IC50 (Endothelin-1 receptor [1]) of 45.3 nM was found for `CCCNC(=O)CN1C[C@@H](c2ccc3c(c2)OCO3)[C@H](C(=O)O)[C@H]1c1ccc(OC)cc1` in this work.

An IC50 (Endothelin-1 receptor [1]) of 1.8 nM was found for `COc1ccc(C/C(C(=O)c2ccc(OC)cc2)=C(/C(=O)O)c2ccc3c(c2)OCO3)cc1` in this work.

An IC50 (Endothelin-1 receptor [1]) of 3 nM and an IC50 [2] of 260 nM were found for `COc1ccc(C(=O)/C(Cc2cccc(OC)c2)=C(\C(=O)O)c2ccc3c(c2)OCO3)cc1` in this work.

An IC50 (Endothelin-1 receptor [1]) of 16 nM was found for `COc1ccc([C@H]2[C@H](C(=O)O)[C@@H](c3ccc4c(c3)OCO4)CN2CC(=O)Nc2cccc(C)c2C)cc1` in this work.

An IC50 [2] of 400 nM was found for `CCCCC1=C(C(=O)O)[C@@H](c2ccc3c(c2)OCO3)Oc2ccc(OC(C)C)cc21` in this work.

An IC50 (Endothelin-1 receptor [1]) of 0.05 nM was found for `COC(=O)CCCCOc1cc(C/C(C(=O)c2ccc(OC)cc2)=C(/C(=O)O)c2ccc3c(c2)OCO3)cc(OC)c1OC` in this work.

An IC50 [3] of 25 nM was found for `CC(C)C[C@@H]1NC(=O)[C@@H](C(C)C)NC(=O)[C@@H]2CCCN2C(=O)[C@@H](CC(=O)O)NC(=O)[C@@H](Cc2c[nH]c3ccccc23)NC1=O` (cyclo(L[dW][dD]P[dV])) in this work.

An IC50 (Endothelin-1 receptor [1]) of 3.9 nM was found for `COc1ccc([C@H]2[C@H](C(=O)O)[C@@H](c3ccc4c(c3)OCO4)CN2CC(=O)NC(Cc2ccccc2)c2ccccc2)cc1` (stereo partly drawn) in this work.

An inhibition [4] of 60% was found for `COc1ccc(NC(=O)CC(CC(=O)O)c2cc(OC)c(OC)c(OC)c2)cc1` (stereo not drawn) in this work.

An IC50 (Endothelin-1 receptor [1]) of 0.29 nM was found for `CCCCN(CCCC)C(=O)CN1C[C@H](c2ccc3c(c2)OCO3)[C@@H](C(=O)O)[C@@H]1CCCCC(C)C` in this work.

An IC50 (Endothelin-1 receptor [1]) of 0.5 nM and an IC50 [2] of 5100 nM were found for `CCCCN(CCCC)C(=O)CN1C[C@H](c2ccc3c(c2)OCO3)[C@@H](CC(=O)O)[C@@H]1c1ccc(OC)cc1` in this work.

An IC50 (Endothelin-1 receptor [1]) of 2030 nM was found for `COc1ccc([C@@H]2[C@@H](CC(=O)O)[C@H](c3ccc4c(c3)OCO4)CN2CC(N)=O)cc1` in this work.

An IC50 (Endothelin-1 receptor [5]) of 6200 nM was found for `COC(=O)c1cc(S(=O)(=O)Nc2cccc(-c3cnco3)c2)oc1C` in this work.

An IC50 (Endothelin-1 receptor [1]) of 110 nM was found for `COc1ccc(C(=O)/C(Cc2ccc(Cl)cc2)=C(\C(=O)O)c2ccc3c(c2)OCO3)cc1` in this work.

An IC50 (Endothelin-1 receptor [1]) of 5.2 nM was found for `COC1=C(C(=O)O)[C@H](c2ccc3c(c2)OCO3)Oc2ccc(OC(C)C)cc21` in this work.

An IC50 (Endothelin-1 receptor [1]) of 11 nM was found for `COc1ccc(C(=O)/C(Cc2ccccc2)=C(\C(=O)O)c2ccc3c(c2)OCO3)cc1OC` in this work.

An IC50 (Endothelin-1 receptor [1]) of 0.78 nM was found for `C/C=C/CC[C@H]1[C@H](C(=O)O)[C@@H](c2ccc3c(c2)OCO3)CN1CC(=O)N(CCCC)CCCC` in this work.

An IC50 (Endothelin-1 receptor [5]) of 220 nM was found for `CC(C)C(NC(=O)OCc1ccccc1)C(=O)NC(Cc1ccc(O)cc1)C(=O)O` (stereo not drawn) (Cbz-Val-Tyr-OH; configuration not given here) in this work.

An IC50 (Endothelin-1 receptor [1]) of 5.4 nM was found for `CCOc1ccc2c(c1)[C@@H](c1ccc(OC)cc1OCC(=O)O)N(CC(=O)O)[C@@H]2c1ccc2c(c1)OCO2` in this work.

An IC50 (Endothelin-1 receptor [1]) of 0.7 nM was found for `COc1ccc([C@H]2[C@H](C(=O)O)[C@@H](c3ccc4c(c3)OCO4)CN2CC(=O)NC(c2ccccc2)C(C)C)cc1` (stereo partly drawn) in this work.

An IC50 (Endothelin-1 receptor [1]) of 14 nM was found for `COc1ccc(C(=O)/C(Cc2cccc3ccccc23)=C(\C(=O)O)c2ccc3c(c2)OCO3)cc1` in this work.

An IC50 (Endothelin-1 receptor [1]) of 0.12 nM was found for `CCOc1cc(C/C(C(=O)c2ccc(OC)cc2)=C(/C(=O)O)c2ccc3c(c2)OCO3)cc(OCC)c1OCC` in this work.

An IC50 (Endothelin-1 receptor [1]) of 6.7 nM was found for `COc1ccc(C(=O)/C(Cc2ccccc2)=C(\C(=O)O)c2cc(OC)c3c(c2)OCO3)cc1` in this work.

An IC50 (Endothelin-1 receptor [1]) of 500 nM was found for `COc1cccc(C(=O)/C(Cc2ccccc2)=C(\C(=O)O)c2ccc3c(c2)OCO3)c1` in this work.

An IC50 (Endothelin-1 receptor [1]) of 0.5 nM was found for `COc1ccc(C(=O)/C(Cc2cc(OC)c(OC)c(OC)c2)=C(\C(=O)O)c2cc(OC)c3c(c2)OCO3)cc1` in this work.

An IC50 (Endothelin-1 receptor [1]) of 630 nM was found for `CCc1ccc(C(=O)/C(Cc2ccccc2)=C(\C(=O)O)c2ccc3c(c2)OCO3)cc1` in this work.

An IC50 (Endothelin-1 receptor [1]) of 410 nM was found for `CCCCC1=C(C(=O)O)C(c2ccc3c(c2)OCO3)Oc2ccc(OC(C)C)cc21` (stereo not drawn) in this work.

An inhibition [4] of 77% was found for `CCOc1cc(N2CCOCC2)c(OCC)cc1NS(=O)(=O)c1ccc(OC)cc1` in this work.

An IC50 (Endothelin-1 receptor [1]) of 200 nM was found for `COc1ccc(C(=O)/C(Cc2ccc(-c3ccccc3)cc2)=C(\C(=O)O)c2ccc3c(c2)OCO3)cc1` in this work.

An IC50 (Endothelin-1 receptor [1]) of 3.5 nM was found for `COc1cc(/C(C(=O)O)=C(\CC2CCCCC2)C(=O)c2ccc3c(c2)OCCO3)cc2c1OCO2` in this work.
